Measurements: ChEMBL document CHEMBL1152947, “9,11-Secosterols with antiproliferative activity from the gorgonian Eunicella cavolini” (Bioorg Med Chem, 2009)

Key:
MCF7 [1] = test: Growth inhibition of human MCF7 cells at 10 uM after 4 days by MTT assay in presence of 10% fetal bovine serum relative to control; type: functional; details: MCF7, 96 h, read-out: GI
Summary of the method: (§1)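 LNCaP or MCF-7 cells in MEM with 10% FBS were given test compound at 10 µM or 0.1% DMSO vehicle; MCF-7 exposure was four days. MTT read-out at 550 nm. Inhibition was calculated as (OD vehicle − OD test) × 100 / OD vehicle. Values are mean ± SEM, n = 4, ANOVA versus vehicle.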

LNCaP [2] = test: Growth inhibition of human LNCAP cells at 10 uM after 4 days by MTT assay in presence of 10% fetal bovine serum relative to control; type: functional; details: 96 h, read-out: GI; summary of the method: as §1
MCF7 [3] = test: Growth inhibition of human MCF7 cells at 10 uM after 4 days by MTT assay in presence of 5% heat-inactivated fetal bovine serum treated with dextran-coated charcoal and 17-beta-estradiol relative to ICI-182780; type: functional; details: MCF7, 96 h, read-out: GI
Summary of the method: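 MCF-7 cells in MEM with 5% dextran-coated-charcoal-treated heat-inactivated FBS plus 1 nM 17β-estradiol were exposed for four days to test compound (10 µM), ICI 182,780 (1 µM) or vehicle. MTT absorbance was read at 550 nm. Effect was calculated as (OD vehicle − OD test) × 100 / (OD vehicle − OD ICI 182,780). Values are mean ± SEM of at least three assays.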

MCF7 [4] = test: Growth inhibition of human MCF7 cells after 4 days by MTT assay in presence of 5% heat-inactivated fetal bovine serum treated with dextran-coated charcoal and 17-beta-estradiol; type: functional, cell-based; details: MCF7, 96 h
LNCaP [5] = test: Growth inhibition of human LNCAP cells after 4 days by MTT assay in presence of 10% fetal bovine serum; type: functional, cell-based; details: 96 h
Summary of the method: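 LNCaP cells were cultured in MEM with 10% FBS in 96-well plates against 0.1% DMSO vehicle. Viable cells were estimated by MTT conversion to formazan, read as absorbance at 550 nm. IC50 was derived from growth inhibition relative to vehicle. Values are mean ± SEM.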

MCF7 [6] = test: Growth inhibition of human MCF7 cells after 4 days by MTT assay in presence of 10% fetal bovine serum; type: functional, cell-based; details: MCF7, 96 h
K562 = test: Cytotoxicity against human K562 cells; type: functional, cell-based
HeLa = test: Cytotoxicity against human HeLa cells; type: functional, cell-based
LNCaP [7] = test: Growth inhibition of human LNCAP cells at 1 uM after 4 days by MTT assay; type: functional; details: 96 h, read-out: GI
LNCaP [8] = test: Cytotoxicity against human LNCAP cells after 4 days by MTT assay; type: functional, cell-based; details: 96 h
Summary of the method: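 LNCaP cells grown in minimal essential medium with 10% FBS, exposed to secosterols for four days in 96-well plates, with 0.1% DMSO as vehicle. Viable cells were estimated from MTT conversion to formazan, read at 550 nm. Absorbance was expressed relative to vehicle (100%), and IC50 was taken from growth inhibition, mean ± SEM of ≥3 independent assays.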

MCF7 [9] = test: Growth inhibition of human MCF7 cells at 1 uM after 4 days by MTT assay; type: functional; details: MCF7, 96 h, read-out: GI
MCF7 [10] = test: Cytotoxicity against human MCF7 cells after 4 days by MTT assay; type: functional, cell-based; details: MCF7, 96 h
Summary of the method: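 MCF-7 cells in minimal essential medium, with either 10% FBS or 5% dextran-charcoal-treated FBS plus 1 nM 17β-estradiol, were exposed to secosterols for four days. Vehicle was 0.1% DMSO. Read-out was MTT formazan absorbance at 550 nm, expressed as % of vehicle. IC50 was derived from growth inhibition, mean ± SEM of ≥3 independent assays.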

Row | SMILES | inhibition of growth at 10 µM (MCF7 [1]) | inhibition of growth at 10 µM (LNCaP [2]) | inhibition of growth at 10 µM (MCF7 [3]) | IC50 (MCF7 [4]) | IC50 (LNCaP [5]) | IC50 (MCF7 [6]) | IC50 (K562) | IC50 (HeLa) | inhibition of growth at 1 µM (LNCaP [7]) | IC50 (LNCaP [8]) | inhibition of growth at 1 µM (MCF7 [9]) | IC50 (MCF7 [10])
1 | C=C(CC[C@@H](C)[C@H]1CC[C@@H](C2=C[C@H](O)[C@H]3C[C@@H](O)CC[C@]3(C)C2=O)[C@]1(C)CCOC(C)=O)C(C)C | ≤ 10% | ≤ 10% | 50% | 3.8 µM | – | – | – | – | – | – | – | –
2 | CC(=O)OCC[C@]1(C)[C@@H]([C@H](C)/C=C\C(C)C(C)C)CC[C@H]1C1=C[C@H](O)[C@H]2C[C@@H](O)CC[C@]2(C)C1=O (some centres not stated) | 27% | 45% | 62% | 6 µM | 6.7 µM | – | – | – | – | – | – | –
3 | CC(=O)OCC[C@]1(C)[C@@H]([C@H](C)/C=C/C(C)C)CC[C@H]1C1=C[C@H](O)[C@H]2C[C@@H](O)CC[C@]2(C)C1=O | 34% | 76% | 86% | 7.4 µM | 7 µM | 7.6 µM | 6.5 µM | 7 µM | – | – | – | –
4 | C[C@]12CC[C@@H]3c4ccc(O)cc4C[C@@H](CCCCCCCCC[S+]([O-])CCCC(F)(F)C(F)(F)F)[C@H]3[C@@H]1CC[C@@H]2O (some centres not stated) [FULVESTRANT] | – | – | – | – | – | – | – | – | 100% | 0.018 µM | 100% | 0.018 µM
5 | CCC(C)/C=C/[C@@H](C)[C@H]1CC[C@@H](C2=C[C@H](O)[C@H]3C[C@@H](O)CC[C@]3(C)C2=O)[C@]1(C)CCOC(C)=O (some centres not stated) | 49% | 83% | 90% | 5.4 µM | 5.4 µM | 7 µM | – | – | – | – | – | –
